Published values gathered from unrelated publications.
Protocols differ between the studies behind these lines.
Target: Muscarinic acetylcholine receptor M3 (CHRM3, Homo sapiens, UniProt P20309)
Concentration: 10 µM

test	inhibition	SMILES
ligand displacement, radioligand	43%	CCN(CC)c1ccc(C2Nc3ccc(C(=O)c4ccccc4)cc3NC3=C2C(=O)CC(C)(C)C3)cc1 (stereo not drawn)
ligand displacement, radioligand	5%	Ic1cccc2cnccc12
ligand displacement	-31.1%	N#Cc1cc(Cn2c(N3CCCC3)nc3ccccc32)ccc1F
ligand displacement, radioligand	< 10%	O=C1N=C(N2CCCCN2)S/C1=C\c1ccc(F)cc1O
ligand displacement	-39.7%	CCCNc1nc2ccccc2n1Cc1ccc(Cl)cc1
cell-free assay	-16.6%	Oc1cccc(Nc2nc(-c3ccc(F)cc3F)cs2)c1
ligand displacement, radioligand	13%	O=C(Nc1ccc(S(=O)(=O)N2CCC(Cl)CC2)cc1)c1ccc([N+](=O)[O-])o1
ligand displacement, radioligand	14%	CCN(Cc1ccccc1C(F)(F)F)C(=O)C1CCN(S(=O)(=O)c2ccc3[nH]ncc3c2)CC1
cell-free assay	17%	O=C(c1ccc(F)cc1)N(Cc1ccccc1)C1CCCCC1
